Rows were chosen to be rich in hits. Some 2.3% of all compounds tested hit in one or more screens of this group.
TRPC6 inh: mouse TRPC6 channel inhibition | Q61143 | HEK293-TRPC6, membrane potential dye, ACh-evoked depolarization; stronger effect = lower value | B-score at 10 µM | hit rate 1.1% among 310,000 | AID 2553;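 active = B-score under library mean minus 3 SD, initial fluorescence not abnormally high, positive integrated signal ratio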;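 note: B-score derived from integrated fluorescence ratio over the kinetic read; more negative B-score means stronger inhibition of depolarization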
Target sequence (Q61143 whole entry, looked up): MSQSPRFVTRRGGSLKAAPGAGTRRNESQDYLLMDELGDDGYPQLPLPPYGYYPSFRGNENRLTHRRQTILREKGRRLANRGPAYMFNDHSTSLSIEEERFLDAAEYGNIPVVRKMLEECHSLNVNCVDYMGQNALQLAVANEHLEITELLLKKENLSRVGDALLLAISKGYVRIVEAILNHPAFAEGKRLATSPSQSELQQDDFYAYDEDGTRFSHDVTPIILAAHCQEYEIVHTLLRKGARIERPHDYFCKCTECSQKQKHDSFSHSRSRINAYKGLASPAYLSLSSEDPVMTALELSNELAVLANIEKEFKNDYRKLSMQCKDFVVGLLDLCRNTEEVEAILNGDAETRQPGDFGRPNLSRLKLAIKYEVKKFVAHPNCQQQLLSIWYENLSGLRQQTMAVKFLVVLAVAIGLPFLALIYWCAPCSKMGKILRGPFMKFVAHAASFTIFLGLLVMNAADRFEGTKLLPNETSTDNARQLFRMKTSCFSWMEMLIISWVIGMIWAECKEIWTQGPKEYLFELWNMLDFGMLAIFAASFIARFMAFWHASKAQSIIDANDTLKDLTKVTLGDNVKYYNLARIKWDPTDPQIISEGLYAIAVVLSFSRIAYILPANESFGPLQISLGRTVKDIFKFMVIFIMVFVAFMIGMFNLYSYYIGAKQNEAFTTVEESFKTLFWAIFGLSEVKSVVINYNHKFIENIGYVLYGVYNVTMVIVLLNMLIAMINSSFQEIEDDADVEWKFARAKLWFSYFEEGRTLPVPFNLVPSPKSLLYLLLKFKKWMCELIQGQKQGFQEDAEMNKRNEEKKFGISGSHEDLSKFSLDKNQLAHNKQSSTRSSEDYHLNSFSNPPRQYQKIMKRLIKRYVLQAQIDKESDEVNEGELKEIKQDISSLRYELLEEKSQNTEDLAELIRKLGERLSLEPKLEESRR
TRPC4 inh: blocks the mouse TRPC4 cation channel | Q9QUQ5 | HEK293 TRPC4beta/mu-opioid, DAMGO-evoked Fluo4 calcium flux; stronger effect = lower value | B-score at 10 µM | hit rate 0.39% among 300,000 | AID 2247;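 active = B-score over 3 SD under the library average, no early fluorescence shift, positive overall ratio signal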
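Material: HEK293 cells with stable TRPC4beta plus mu-opioid receptor expression; probe or stimulus: DAMGO in two steps, submaximal then maximal; technique: Fluo4 calcium fluorescence by kinetic imaging, 5 s 1 Hz baseline; measure: integrated fluorescence ratio relative to baseline, converted to per-well B score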
TRPC4 potent: allosteric potentiators of mouse TRPC4 channel; Q9QUQ5; hit rate 0.42% among 310,000; B-score at 10 µM; HEK293 TRPC4beta/mu-opioid, DAMGO EC20, Fluo-4 Ca2+ flux; stronger effect = higher value;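 active = B-score of calcium response area above 5 SD of library B-scores, with initial fluorescence ratio within 5 SD of library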
TRPC4 agonist: activators of mouse TRPC4 channel. HEK293 TRPC4beta/mu-opioid, Fluo4 calcium fluorescence; stronger effect = higher value. B-score at 10 µM. AID 2237. hit rate 0.49% among 310,000;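 active = B-score above 5 SD of library B-scores, and initial fluorescence ratio not above library mean plus 5 SD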;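 note: positive B-score marks a calcium rise read as TRPC4 activation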
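Material: TRPC4beta and mu-opioid receptor HEK293 stable cells | Incubation: 45 min room-temperature Fluo4 loading, 110 s read | Detection: Kinetic Fluo4 calcium fluorescence | Measure: Integrated baseline-normalised fluorescence ratio, converted to per-well B score | Benchmarks: Low control buffer alone, high control maximal DAMGO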
TRPC6 act: mouse TRPC6 channel activation | HEK293-TRPC6 membrane potential dye fluorescence; stronger effect = higher value | hit rate 0.13% among 310,000 | AID 2550 | Q61143 | B-score at 10 µM;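 active = B-score of the integrated fluorescence ratio above library mean plus 3 SD, and starting fluorescence ratio within library mean plus 5 SD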;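 note: higher score means more depolarization so channel activation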
TRPC4 spec 2: second selectivity test of TRPC6 inhibitors: effect on mouse TRPC4; HEK293 TRPC4/MOR, membrane potential dye fluorescence; channel activated by saturating DAMGO dose; shares compounds with TRPC6 inh; hit rate 42% among 920; AID 2776; inhibition, % at 10 µM;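 active = compounds whose fluorescence signal differed from control wells by over 3 SD, either direction, in both duplicate plates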
TRPC4 spec: selectivity of TRPC6 inhibitors: effect on mouse TRPC4 | HEK293 TRPC4/mu-opioid, membrane potential fluorescence | hit rate 61% among 920 | AID 2777 | activity change, negative = inhibition, % at 10 µM | shares compounds with TRPC6 inh;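 active = rise or fall in signal beyond 3 SD of buffer-only wells in both replicate plates, either sign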;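 note: integrated kinetic ratio of fluorescence range over baseline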
HEK293 MPD ctr 2-1: second check of TRPC6 inhibitor effects in parental HEK293 cells. signal change vs control, % at 10 µM. parental HEK293 membrane potential dye fluorescence; maximal acetylcholine challenge after compound addition. shares compounds with TRPC6 inh. hit rate 31% among 920;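 active = membrane potential signal moving either way by over 3 SD of the maximum-effect control, in both duplicate plates, meaning non-specific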
HEK293 MPD ctr-1: parental HEK293 nonspecific activity of TRPC6 inhibitors. shares compounds with TRPC6 inh. parental HEK293 membrane potential dye fluorescence. membrane potential signal change, % at 10 µM. hit rate 60% among 920. AID 2780;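 active = membrane potential signal shifting up or down by more than 3 SD of buffer-only wells, on both duplicate plates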
HEK293 MPD ctr-2: counter-screen for TRPC6 modulators: effect in parental HEK293 cells. hit rate 51% among 2,400. shares compounds with TRPC6 inh. membrane potential signal change, % at 10 µM. membrane potential dye fluorescence;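 active = membrane potential signal moves up or down beyond 5 SD from buffer-only wells, on both duplicate plates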
HEK293 MPD ctr 2-2: second counter-screen for TRPC6 modulators: effect in parental HEK293 cells; shares compounds with TRPC6 inh; membrane potential dye fluorescence; after compound, maximal acetylcholine stimulation; inhibition, % at 10 µM; hit rate 14% among 2,400; AID 488926;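 active = membrane potential signal drops by more than 5 SD from the mean control signal, in both duplicate plates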
TRPC4 ctr mod: mouse TRPC4 off-target activity of TRPC6 modulators. AID 488927. hit rate 69% among 2,400. HEK293 TRPC4/mu-opioid, membrane potential fluorescence. percent change from control (negative = decrease, positive = increase), % at 10 µM. shares compounds with TRPC6 inh;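 active = membrane potential signal moved up or down beyond 5 SD of buffer control wells, in both duplicate plates, actives on both sides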
TRPC4 ctr inh 2: mouse TRPC4 off-target activity of TRPC6 modulators, second screen. inhibition, % at 10 µM. AID 488928. shares compounds with TRPC6 inh. HEK293 TRPC4/mu-opioid, membrane potential dye fluorescence; stimulated with maximal-effect DAMGO. hit rate 55% among 2,400;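 active = drop in membrane potential signal beyond 5 SD of the control wells in both duplicate plates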;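 note: TRPC4 counter screen for TRPC6 hits run under conditions tuned for TRPC6 not TRPC4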
TRPC6 block conf: confirmation of mouse TRPC6 inhibitors; shares compounds with TRPC6 inh; HEK293-TRPC6, membrane potential dye, ACh-evoked depolarization; inhibition, % at 10 µM; hit rate 43% among 3,300;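 active = fluorescence ratio falls more than 5 SD below the full-stimulation control mean, in both duplicate runs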;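 note: integrated fluorescence ratio of peak minus minimum over baseline after agonist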
TRPC6 act conf: mouse TRPC6 activator confirmation; shares compounds with TRPC6 inh; HEK293-TRPC6 membrane potential dye fluorescence, FDSS; activation, % at 10 µM; hit rate 11% among 2,800; AID 488961;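 active = ratio signal rise beyond 5 SD above unstimulated control wells' mean, seen in both duplicate runs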
A number is an active result; 0 = inactive; - = no result shown.

SMILES	TRPC6 inh	TRPC4 inh	TRPC4 potent	TRPC4 agonist	TRPC6 act	HEK293 MPD ctr-2	HEK293 MPD ctr 2-2	TRPC4 ctr mod	TRPC4 ctr inh 2	TRPC6 block conf	TRPC6 act conf	others
O=[N+]([O-])c1ccc2c(c1)/C(=N\O)c1ccccc1-2	0	0	0	0	0	-	-	-	-	-	-
Cc1cccc(NC(=O)CSCC(=O)OCc2ccccn2)c1	0	0	0	0	0	-	-	-	-	-	-
CCc1ccccc1NS(=O)(=O)c1ccc2c(c1)NC(=O)CC(=O)N2	-9.4	0	0	0	0	-	-	-	-	0	0	TRPC4 spec 2=0;TRPC4 spec=0;HEK293 MPD ctr 2-1=0;HEK293 MPD ctr-1=0
CCn1cnc2cc(NCc3ccc(Br)cc3)ccc21	-5	0	0	0	0	0	0	0	40%	40%	0
c1ccc(C2=Nc3ccccc3SC2c2nc3ccccc3[nH]2)cc1 (stereo not given)	0	0	0	0	0	-	-	-	-	-	-
COc1cc(/C=C2/SC(=S)N(CC3CCCO3)C2=O)ccc1O (stereo not given)	0	0	0	0	16	212%	0	89%	0	0	40%
CC1CCCN(S(=O)(=O)c2ccc(NC(=O)CNC3CCCC3)cc2)C1 (stereo not given)	-6.7	0	0	0	0	-	-	-	-	0	0	TRPC4 spec 2=54%;TRPC4 spec=0;HEK293 MPD ctr 2-1=0;HEK293 MPD ctr-1=3.2%
Cc1ccc(-c2csc(N(CCCN3CCOCC3)C(=O)c3ccco3)n2)cc1	0	0	0	0	0	-	-	-	-	-	-
O=C(CNC(=O)c1ccccc1F)N/N=C/c1cn[nH]c1-c1ccccc1	-5.8	0	0	0	0	0	0	0	0	0	-
O=C(NCc1cccs1)C1CCCN1C(=O)Nc1ccccc1Cl (stereo not given)	0	0	0	0	0	-	-	-	-	-	-
CC(=O)N1CCOCCOCCN(C(C)=O)CCOCC1	0	0	0	0	0	-	-	-	-	-	-
Cc1cc(/C=C2\SC(=S)NC2=O)c(C)n1-c1cccc(O)c1	0	0	0	0	14.3	568.5%	0	85.0%	45.0%	0	174.5%
Cc1cc(C)cc(N(CC(=O)NC(C)(C)C)C(=O)CNC(=O)c2cccs2)c1	-5.4	0	0	0	0	0	0	0	0	0	0
O=C1Nc2ccc(Br)cc2/C1=C/c1ccc(C(=O)O)cc1	0	0	0	0	0	-	-	-	-	-	-
Cc1cc(NC(=O)CSc2ccccn2)cc(NC(=O)CSc2ccccn2)c1	0	0	0	0	0	-	-	-	-	-	-
C=CCn1c(Oc2ccc(C=O)cc2OCC)nc2c1c(=O)n(C)c(=O)n2C	0	0	0	0	0	-	-	-	-	-	-
COC(=O)c1oc2ccc(Br)cc2c1NC(=O)CN1CCN(C)CC1	-5.54	0	0	0	0	0	0	-16.5%	52.0%	47.5%	0
CCCC[n+]1c2ccccc2cc2ccccc21	-6.28	-5	0	0	0	-169.5%	0	-100.5%	73.5%	55.5%	0
Cc1nnc(-c2cnn(C)c2N)n1CCCN1CCOCC1	0	0	0	0	0	-	-	-	-	-	-

Screening data: PubChem, Johns Hopkins Ion Channel Center
